Measurements pooled from the literature.
Lines come from different studies, so protocols differ.
Read-out: metabolic stability
Host: human

For `CC(C)(C)n1cc2c(n1)C(O)CC1(CCN(C(=O)c3ccc4[nH]ncc4c3)CC1)O2` (centres unmarked), the scaled CLint was under 8.8 mL/min/kg (liver microsomes).
With `Nc1nc(-c2cccc(NC(=O)Nc3cccc(-c4c[nH]c(N)n4)c3)c2)c[nH]1` the scaled CLint was under 20.8 mL/min/kg (liver microsomes; 5 µM; pH 7.4).
`Cc1ccc(F)c2cc(C(=O)N[C@@H]3CCC[C@H](N4CCOCC4)C3)[nH]c12` gave a scaled CLint of 75 mL/min/kg (hepatocytes; 0.5 µM; 2 h).
For `CC(C)N1Cc2cc(C(F)(F)F)ncc2C2=CN=C(NCc3c(F)ccc4c3CCO4)N3C=NC(C1=O)C23` (centres unmarked), the scaled CLint was 5.65 mL/min/kg (liver microsomes; 100 µM; 30 min).
The scaled CLint of `Cn1cc([C@H]2C[C@H]3[C@@H](CF)SC(N)=N[C@@]3(c3ccc(F)cc3F)CO2)cn1` is reported as under 8 mL/min/kg (liver microsomes).
For `O=C1c2ccc(COc3cccc(F)c3)nc2CCN1c1ccc(F)cc1`, the scaled CLint was 8.8 mL/min/kg (liver microsomes).
`O=C1C2N=CN3C(NCc4c(F)ccc5c4CCO5)=NC=C(c4cnc(C(F)(F)F)cc4CN1CC(F)F)C23` (centres unmarked) has a scaled CLint of 11.4 mL/min/kg (liver microsomes; 100 µM; 30 min).
`NC1=N[C@@]2(c3ccc(F)cc3F)CO[C@@H](c3ncco3)C[C@H]2CS1` has a scaled CLint of under 8.7 mL/min/kg (liver microsomes).
The scaled CLint of `Cc1cccnc1C(=O)Nc1ccc(N2C(=O)c3cccc(Cl)c3C2=O)c(Cl)c1` is reported as 16.1 mL/min/kg (liver microsomes; 1 µM; pH 7.4).
For `C[C@H]1SC(N)=N[C@@]2(c3ccc(F)cc3F)CO[C@@H](c3cnn(C)c3)C[C@@H]12`, the scaled CLint was under 8 mL/min/kg (liver microsomes).
The scaled CLint of `O=C1c2ncc(COc3ccccc3)cc2CCN1c1ccc(F)cc1` is reported as 19 mL/min/kg (liver microsomes).
`Nc1nc(-c2ccc(NC(=O)Nc3cccc(-c4c[nH]c(N)n4)c3F)cc2F)c[nH]1` gave a scaled CLint of under 20.8 mL/min/kg (liver microsomes; 5 µM; pH 7.4).
For `Cc1ccc(F)c2cc(C(=O)N[C@@H]3CCC[C@H](N4CCN(S(C)(=O)=O)CC4)C3)[nH]c12`, the scaled CLint was 41 mL/min/kg (hepatocytes; 0.5 µM; 2 h).
With `CCCN(C)Cc1cc(-c2[nH]c3cccc(F)c3c(=O)c2C)ccc1Cc1ccc(OC(F)(F)F)cc1` the scaled CLint was 1040 mL/min/kg (liver microsomes).
With `Cc1ccc(F)c2cc(C(=O)N[C@@H]3CCC[C@H](N4CCN(C)C(=O)C4)C3)[nH]c12` the scaled CLint was 23.7 mL/min/kg (hepatocytes; 0.5 µM; 2 h).
`Cc1cc(NC(=O)Cc2ccc(F)c(C#N)c2)n(CC2CCCCC2)n1` has a scaled CLint of 648 mL/min/kg (liver microsomes).
With `Cc1cc([C@H]2C[C@H]3[C@@H](C)SC(N)=N[C@@]3(c3ccc(F)cc3F)CO2)on1` the scaled CLint was under 8 mL/min/kg (liver microsomes).
For `CC(=O)Nc1cc(Nc2cc(NC3CC3)n3ncc(C#N)c3n2)ccc1N1CCC[C@H](O)C1`, the scaled CLint was 73 mL/min/kg (hepatocytes; 1 µM; serum-free).
With `Cc1cc([C@H]2C[C@H]3CSC(N)=N[C@@]3(c3ccc(F)cc3F)CO2)on1` the scaled CLint was 55.2 mL/min/kg (liver microsomes).
`Nc1nc(-c2cc(F)cc(NC(=O)Nc3cc(F)cc(-c4c[nH]c(N)n4)c3)c2)c[nH]1` has a scaled CLint of under 20.8 mL/min/kg (liver microsomes; 5 µM; pH 7.4).
